Measurements published in ChEMBL document CHEMBL4229342, “Synthesis of novel proxyphylline derivatives with dual Anti-Candida albicans and anticancer activity” (Eur J Med Chem, 2018).
Active and inactive are the calls of the source. No cut-off for these calls is given here.

Tests used:
Candida albicans [1] = assay: (§1) Antifungal activity against Candida albicans ATCC 90028 infected in Galleria mellonella larvae infected with 20 uM compound pre-treated cell suspensions assessed as larvae survival incubated in dark for 144 hrs at 30 degC and measured every 24 hrs (reference value: 80%); assay type: functional
Candida albicans [2] = assay: Induction of endochitinase release in Candida albicans ATCC 90028 assessed as p-nitrophenyl release from triacetylochitotriose substrate A at 20 uM by chitinolytic activity assay; assay type: functional, organism-based
Candida albicans [3] = assay: as §1, with “reduction in fungal burden” for “larvae survival incubated”, “by hematoxylin and eosin staining-based light microscopic analysis” for “(reference value: 80%)”; assay type: functional, organism-based
Candida albicans [4] = assay: Disruption of cell wall in Candida albicans SC5314 assessed as decrease in chitin level by measuring chitin mean staining index at 20 uM after 18 hrs by calcofluor white staining-based flow cytometric analysis (reference value: 496 +/- 51); assay type: functional
Candida albicans [5] = assay: Disruption of cell wall in Candida albicans SC5314 assessed as decrease in chitin level by measuring chitin mean staining index at 0.07 uM after 18 hrs by calcofluor white staining-based flow cytometric analysis (reference value: 496 +/- 51); assay type: functional
Candida albicans [6] = assay: Antibiofilm activity in Candida albicans ATCC 90028 assessed as increase in chitin distribution within biofilm cells at 20 uM after 18 hrs by calcofluor white staining-based confocal laser scanning microscopic analysis; assay type: functional, organism-based
Candida albicans [7] = assay: as §1, with “reduction in larval hemocytes” for “larvae survival”, “by hematoxylin and eosin staining-based light microscopic analysis” for “(reference value: 80%)”; assay type: functional, organism-based
Candida albicans [8] = assay: Antifungal activity against Candida albicans ATCC 90028 infected in Galleria mellonella larvae infected with 31 uM compound pre-treated cell suspensions assessed as melanization incubated in dark for 144 hrs at 30 degC and measured every 24 hrs (reference value: 65%); assay type: functional
Candida albicans [9] = assay: Induction of apoptosis in Candida albicans ATCC 90028 planktonic forms assessed as increase in DNA damage at 1 ug/ml by ethidium bromide staining based gel electrophoresis and confocal laser scanning microscopy; assay type: functional, organism-based
Candida albicans [10] = assay: Antifungal activity against Candida albicans ATCC 90028 infected in Galleria mellonella larvae infected with 31 uM compound pre-treated cell suspensions assessed as larvae survival incubated in dark for 144 hrs at 30 degC and measured every 24 hrs (reference value: 80%); assay type: functional
Candida albicans [11] = assay: Antibiofilm activity in Candida albicans ATCC 90028 assessed as beta-glucan uniform distribution at 248 uM after 18 hrs by Congo red staining-based confocal laser scanning microscopic analysis; assay type: functional, organism-based
In short: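 Mature C. albicans biofilm cells were stained with 2% Congo Red to detect β-glucan exposure. They were imaged by confocal laser scanning microscopy as fluorescence and fluorescence/DIC overlays. Treated biofilms were compared with untreated control biofilm.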

SMILES	survival at 20 µM (Candida albicans [1])	Activity (Candida albicans [2])	Activity (Candida albicans [3])	Activity_index (Candida albicans [4])	Activity_index (Candida albicans [5])	Activity (Candida albicans [6])	Activity (Candida albicans [7])	Activity (Candida albicans [8])	Activity (Candida albicans [9])	survival at 31 µM (Candida albicans [10])	Activity (Candida albicans [11])
CC(Cn1cnc2c1c(=O)n(C)c(=O)n2C)OCc1cn(CCCn2nc3c(Br)c(Br)c(Br)c(Br)c3n2)nn1 (stereo unspecified)	100%	inactive	Active	370	53	Active	Active				
CC(CN1c2ccccc2Sc2ccccc21)OC(=O)OC(C)Cn1cnc2c1c(=O)n(C)c(=O)n2C (stereo unspecified)								5 - 15%	inactive	95%	inactive
